Converted amounts (≈) assume the structure as drawn.
Experiments:
[1] = test system: MT4; test: Antiviral Activity against HIV-1, IIIB, in MT-4 Cells; d indicates no activity at 3 uM; format: functional, cell-based, Homo sapiens
Summary of the method: (§1)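 MT4 cells infected with HIV-1 IIIB; virus adsorbed at 1 × 10⁶ cells/mL, 37 °C, 1 h, then plated at 1 × 10⁵ cells/mL with compound added postadsorption. Inoculum set to kill 90% of cells in 5 days. Incubated 5 days; viability of infected and mock-infected cells by MTT, read spectrophotometrically. Medium with 10% FBS; DMSO ≤0.3%. Values given as mean ± SD, n in parentheses.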

[2] = Oral Bioavailability was measured as Maximal observed concentration (Cmax) value at dose 125 mg/kg; format: ADME, organism-based; parameters: dose 125 mg/kg, route oral; details: in vivo
Summary of the method: (§2)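 Female Balb/c mice, fasted 24 h before and during the study, water ad libitum. Dosed by oral gavage at 125 mg/kg in a liquid formulation. Heparinized whole blood sampled at various times, methanol-extracted, cleaned on sulfobenzyl SPE, then RP-C18 HPLC with UV at 200 nm against an internal standard. Cmax taken as observed; AUC calculated. Detection limit 0.1 µM.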

[3] = Oral Bioavailability was measured as area-under-curve(AUC) value at dose 125 mg/kg; format: ADME, organism-based; details: in vivo; summary of the method: as §2
[4] = target: Human immunodeficiency virus type 1 protease (Human immunodeficiency virus 1, UniProt Q72874); test: Binding affinity against HIV-1 protease
Summary of the method: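 Recombinant HIV-1 PR expressed in E. coli JM105 and purified to homogeneity. Enzyme incubated at 37 °C in 0.1 M MES, 0.37 M NaCl, 4 mM EDTA, pH 6.25, with 280 µM chromogenic nonapeptide substrate (pNph). Initial rates taken from the absorbance decrease at 298 nm. IC50 fitted, then Ki = (IC50 − Et/2)/(1 + S/Km). Mean of two determinations; DMSO ≤5%.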

[5] = Solubility (phosphate-buffered saline, pH =7.4); format: physicochemical; details: read-out: S
Summary of the method: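 About 1 mg of lyophilized amorphous inhibitor in 1 mL PBS (pH 7.4), vortexed 1 min and sonicated 30 min at 37 °C. Filtered, then centrifuged at 100 000 rpm for 30 min. Supernatant run on RP-C18 HPLC (10 mM NH4OAc/CH3CN 50/50, UV 210 nm) and quantified by external standard. Minimum detectable 0.1 µg/mL.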

[6] = test system: Human immunodeficiency virus 1; test: Antiviral activity against HIV-1, IIIB, in MT-4 Cells; format: functional, organism-based; details: Human immunodeficiency virus 1, MT4
Summary of the method: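 HIV-1 strain IIIB-induced cytopathic effect in HTLV-I-transformed MT4 cells. Virus adsorbed to cells at 1 × 10⁶ cells/mL, 37 °C, 1 h. Compounds added postadsorption, final 1 × 10⁵ cells/mL. Inoculum set to kill 90% of cells in 5 days. Mock-infected and compound-only controls run. DMSO ≤0.3%, medium with 10% FBS. Viability read by MTT after 5 days. Mean of repeat determinations.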

[7] = Oral Bioavailability was measured as Maximal observed concentration (Cmax) value at dose 125 mg/kg; b = No compound detectable in blood above the detection limit of 0.1 uM; format: ADME, organism-based; parameters: dose 125 mg/kg, route oral; details: in vivo; summary of the method: as §2
[8] = Oral Bioavailability was measured as area-under-curve(AUC) value at dose 125 mg/kg; b = No compound detectable in blood above the detection limit of 0.1 uM; format: ADME, organism-based; details: in vivo; summary of the method: as §2
[9] = test system: MT4; test: Antiviral Activity against HIV-1, IIIB, in MT-4 Cells; d indicates no activity at 10 uM; format: functional, cell-based, Homo sapiens; summary of the method: as §1

In the case of `CC(C)(C)OC(=O)N[C@@H](Cc1ccccc1)[C@@H](O)[C@@H](NCc1ccc(OCCO)cc1)C(=O)NCc1ccccc1`, the IC50 [1] is reported as “No activity”.

`COc1ccc(CN[C@@H](C(=O)NC2c3ccccc3C[C@H]2O)[C@H](O)[C@H](Cc2ccccc2)NC(=O)[C@@H](NC(=O)CSc2nnn(C)n2)C(C)(C)C)cc1` (stereo partly specified) gave a Cmax [2] of 2800 nM, an AUC [3] of 7.4 µM·h and a Ki [4] of 0.012 µM. It also gave a solubility [5] of 78 µM (≈ 58.1 µg/mL) and an IC50 [6] of 0.18 µM.

In the case of `COc1ccc(CN[C@@H](C(=O)N[C@H]2c3ccccc3C[C@H]2O)[C@H](O)[C@H](Cc2ccccc2)NC(=O)[C@@H](NC(=O)Nc2cccc(OC)c2OC)C(C)(C)C)cc1`, the Ki [4] is reported as 0.013 µM and the IC50 [6] is reported as 0.532 µM.

Work on `COc1ccc(CN[C@@H](C(=O)NC2c3ccccc3C[C@H]2O)[C@H](O)[C@H](Cc2ccccc2)NC(=O)[C@@H](NC(=O)CSc2nncn2C)C(C)(C)C)cc1` (stereo partly specified) yielded a Cmax [2] of 700 nM, an AUC [3] of 1.6 µM·h and a Ki [4] of 0.0058 µM. The solubility [5] was 260 µM (≈ 193 µg/mL) and the IC50 [6] was 0.19 µM.

In the case of `CC(=O)NCc1ccc(CN[C@@H](C(=O)N[C@H]2c3ccccc3C[C@H]2O)[C@H](O)[C@H](Cc2ccccc2)NC(=O)[C@@H](NC(=O)OCc2ccccc2)C(C)(C)C)cc1`, the Ki [4] is reported as 0.0057 µM, the solubility [5] is reported as 25.3 µM (≈ 19.3 µg/mL) and the IC50 [6] is reported as 0.099 µM. The Cmax [7] was “No compound detectable” and the AUC [8] was “No compound detectable”.

Work on `CCC(C)C(NC(=O)OCc1ccccc1)C(=O)N[C@@H](Cc1ccccc1)[C@@H](O)[C@@H](NCc1ccc(OC)cc1)C(=O)N[C@@H]1c2ccccc2CC1O` (stereo partly specified) yielded a Ki [4] of 0.0082 µM and an IC50 [6] of 1.1 µM.

For `CC(C)(C)OC(=O)N[C@@H](Cc1ccccc1)[C@@H](O)[C@@H](NCc1ccc(CNC(=O)OCc2ccccc2)cc1)C(=O)N[C@H]1c2ccccc2C[C@H]1O`, the IC50 [9] was “No activity”.

`CCOc1ccc(CN[C@@H](C(=O)N[C@H]2c3ccccc3C[C@H]2O)[C@H](O)[C@H](Cc2ccccc2)NC(=O)[C@@H](NC(=O)OCc2ccccc2)C(C)(C)C)cc1` showed a Cmax [2] of 4300 nM, an AUC [3] of 23.9 µM·h and a solubility [5] of less than 1 µM. The IC50 [6] was 0.256 µM.

With `CC(C)(C)OC(=O)N[C@@H](Cc1ccccc1)[C@@H](O)[C@@H](NCc1ccc(OCCN2CCOCC2)cc1)C(=O)N[C@@H]1c2ccccc2C[C@H]1O` the Ki [4] was 0.13 µM and the IC50 [9] was “No activity”.

With `COc1ccc(CN[C@@H](C(=O)NC2c3ccccc3C[C@H]2O)[C@H](O)[C@H](Cc2ccccc2)NC(=O)[C@@H](NC(=O)CCc2ccc(OC)c(O)c2)C(C)(C)C)cc1` (stereo partly specified) the Cmax [2] was 250 nM, the AUC [3] was 0.2 µM·h and the Ki [4] was 0.0077 µM. The IC50 [6] was 0.088 µM.

In the case of `COc1ccc(CN[C@@H](C(=O)N[C@@H]2c3ccccc3C[C@H]2O)[C@H](O)[C@H](Cc2ccccc2)NC(=O)C(CC(N)=O)NC(=O)OCc2ccccc2)cc1` (stereo partly specified), the Ki [4] is reported as 0.015 µM and the IC50 [6] is reported as 1.4 µM.

In the case of `CCOc1ccc(CN[C@@H](C(=O)N[C@@H]2c3ccccc3C[C@H]2O)[C@H](O)[C@H](Cc2ccccc2)NC(=O)OC(C)(C)C)cc1`, the Ki [4] is reported as 0.092 µM and the IC50 [9] is reported as “No activity”.

In the case of `COc1ccc(CN[C@@H](C(=O)N[C@@H]2c3ccccc3C[C@H]2O)[C@H](O)[C@H](Cc2ccccc2)NC(=O)[C@@H](NC(=O)OC(C)(C)C)C(C)(C)C)cc1`, the Ki [4] is reported as 0.21 µM and the IC50 [1] is reported as “No activity”.

`COc1ccc(CN[C@@H](C(=O)NC2c3ccccc3C[C@H]2O)[C@H](O)[C@H](Cc2ccccc2)NC(=O)[C@@H](NC(=O)CSc2nnc(C)s2)C(C)(C)C)cc1` (stereo partly specified) showed a Cmax [2] of 20000 nM, an AUC [3] of 60.3 µM·h and a Ki [4] of 0.008 µM. It also gave a solubility [5] of 39 µM (≈ 29.7 µg/mL) and an IC50 [6] of 0.178 µM.

For `COc1ccc(CN[C@@H](C(=O)N[C@H]2c3ccccc3CC2O)[C@H](O)[C@H](Cc2ccccc2)NC(=O)[C@@H](NC(=O)OCc2ccccc2)C(C)C)cc1` (stereo partly specified), the Cmax [2] was 12300 nM, the AUC [3] was 137 µM·h and the Ki [4] was 0.0081 µM. The solubility [5] was 2.9 µM (≈ 2.06 µg/mL) and the IC50 [6] was 0.344 µM.

For `COc1ccc(CN[C@@H](C(=O)N[C@@H]2c3ccccc3C[C@H]2O)[C@H](O)[C@H](Cc2ccccc2)NC(=O)C(CC(=O)O)NC(=O)OCc2ccccc2)cc1` (stereo partly specified), the Ki [4] was 0.022 µM and the IC50 [1] was “No activity”.

For `COc1ccc(CN[C@@H](C(=O)N[C@H](C(=O)NCc2nc3ccccc3[nH]2)C(C)C)[C@H](O)[C@H](Cc2ccccc2)NC(=O)[C@@H](NC(=O)OCc2ccccc2)C(C)(C)C)cc1`, the Cmax [2] was 200 nM, the AUC [3] was 0.6 µM·h and the Ki [4] was 0.0034 µM. It also gave a solubility [5] of less than 1 µM and an IC50 [6] of 0.025 µM.

In the case of `COc1ccc(CN[C@@H](C(=O)NC2c3ccccc3C[C@H]2O)[C@H](O)[C@H](Cc2ccccc2)NC(=O)[C@@H](NC(=O)CCc2ccccc2O)C(C)(C)C)cc1` (stereo partly specified), the Cmax [2] is reported as 1800 nM, the AUC [3] is reported as 11.8 µM·h and the Ki [4] is reported as 0.013 µM. It also gave an IC50 [6] of 0.16 µM.

For `CC(C)(C)OC(=O)N[C@@H](Cc1ccccc1)[C@@H](O)[C@@H](NCc1ccc(CNC(=O)CCc2nc3ccccc3[nH]2)cc1)C(=O)NCc1ccccc1`, the IC50 [1] was “No activity”.

For `CC(C)(C)OC(=O)N[C@@H](Cc1ccccc1)[C@@H](O)[C@@H](NCc1ccc(CNC(=O)CCc2nc3ccccc3[nH]2)cc1)C(=O)N[C@H]1c2ccccc2C[C@H]1O`, the Ki [4] was 0.041 µM and the IC50 [6] was 4.4 µM.

`COc1ccc(CN[C@@H](C(=O)NC(C(=O)NCc2nc3ccccc3[nH]2)c2ccccc2)[C@H](O)[C@H](Cc2ccccc2)NC(=O)OC(C)(C)C)cc1` (stereo partly specified) showed a Ki [4] of 0.011 µM and an IC50 [6] of 0.38 µM.

`CC(C)(C)OC(=O)N[C@@H](Cc1ccccc1)[C@@H](O)[C@@H](NCc1ccc(OCCO)cc1)C(=O)N[C@@H]1c2ccccc2C[C@H]1O` showed a Ki [4] of 0.08 µM and an IC50 [6] of 4 µM.

For `CC(C)(C)[C@H](NC(=O)OCc1ccccc1)C(=O)N[C@@H](Cc1ccccc1)[C@@H](O)[C@@H](NCc1ccc(OCCO)cc1)C(=O)N[C@H]1c2ccccc2C[C@H]1O`, the Cmax [2] was 2600 nM, the AUC [3] was 5.9 µM·h and the solubility [5] was 16.5 µM (≈ 12.4 µg/mL). For the same compound, the IC50 [6] was 0.155 µM.

In the case of `COc1ccc(CN[C@@H](C(=O)N[C@@H]2c3ccccc3C[C@H]2O)[C@H](O)[C@H](Cc2ccccc2)NC(=O)OC(C)(C)C)cc1`, the Ki [4] is reported as 0.065 µM and the IC50 [9] is reported as “No activity”.

`CC(C)(C)OC(=O)N[C@@H](Cc1ccccc1)[C@@H](O)[C@@H](NCc1ccccc1)C(=O)NCc1ccccc1` showed a Cmax [2] of 400 nM, an AUC [3] of 0.8 µM·h and a solubility [5] of less than 1 µM. For the same compound, the IC50 [1] was “No activity”.

Compound `COc1ccc(CN[C@@H](C(=O)NC(C(=O)NCc2nc3ccccc3[nH]2)C(C)C)[C@H](O)[C@H](Cc2ccccc2)NC(=O)OC(C)(C)C)cc1` (stereo partly specified) has a Cmax [2] of 9100 nM, an AUC [3] of 127 µM·h and a Ki [4] of 0.0077 µM. For the same compound, the solubility [5] was 9 µM (≈ 6.06 µg/mL) and the IC50 [6] was 0.51 µM.

For `CC(C)(C)OC(=O)N[C@@H](Cc1ccccc1)[C@@H](O)[C@@H](NCc1ccc(CNC(=O)Nc2ccccc2)cc1)C(=O)N[C@@H]1c2ccccc2C[C@H]1O`, the Ki [4] was 0.033 µM and the IC50 [9] was “No activity”.

Compound `COc1ccc(CN[C@@H](C(=O)N[C@H]2c3ccccc3C[C@H]2O)[C@H](O)[C@H](Cc2ccccc2)NC(=O)[C@@H](NC(=O)OCc2ccccc2)C(C)(C)C)cc1` has a Cmax [2] of 16500 nM, an AUC [3] of 82.5 µM·h and a Ki [4] of 0.0095 µM. For the same compound, the solubility [5] was less than 1 µM and the IC50 [6] was 0.254 µM.

Work on `COc1ccc(CN[C@@H](C(=O)NC2c3ccccc3C[C@H]2O)[C@H](O)[C@H](Cc2ccccc2)NC(=O)[C@@H](NC(=O)/C=C/c2ccc(OC)cc2O)C(C)(C)C)cc1` (stereo partly specified) yielded a Ki [4] of 0.018 µM and an IC50 [6] of 0.238 µM.

`CC(=O)NCc1ccc(CN[C@@H](C(=O)N[C@H]2c3ccccc3C[C@H]2O)[C@H](O)[C@H](Cc2ccccc2)NC(=O)OC(C)(C)C)cc1` showed a Ki [4] of 0.07 µM and an IC50 [6] of 2.6 µM.

Source: ChEMBL document CHEMBL1129316, “Inhibitors of human immunodeficiency virus type 1 protease containing 2-aminobenzyl-substituted 4-amino-3-hydroxy-5-phenylpentanoic acid: synthesis, activity, and oral bioavailability” (J Med Chem, 1996)
